Reference: ChEMBL document CHEMBL1138329, “Pharmacokinetic/pharmacodynamic model-guided identification of hypoxia-selective 1,2,4-benzotriazine 1,4-dioxides with antitumor activity: the role of extravascular transport” (J Med Chem, 2007)

Key:
[1] = tested on: HT-29; assay: Ratio of IC50 for HT29 cells under oxic conditions to hypoxic conditions after 4 hrs; assay type: functional, Homo sapiens
[2] = tested on: HT-29; assay: Cytotoxicity against human HT29 cells under hypoxic conditions after 4 hrs; assay type: functional, cell-based; conditions: HT-29, 4 h
[3] = tested on: SiHa; assay: Cytotoxicity against human SiHa cells under hypoxic conditions after 4 hrs; assay type: functional, cell-based
[4] = Solubility in culture medium in presence of 5% fetal calf serum; assay type: physicochemical; conditions: culture medium with 5% fetal calf serum
[5] = tested on: HT-29; assay: Effect on human HT29 cells under hypoxic conditions assessed as drug level causing 10% clonogenic survival; assay type: functional
How it was run: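 HT29 suspensions (1 or 2 × 10^6 cells/mL) in serum-free medium were stirred under 5% CO2/95% N2 for 90 min. Drug was added from deoxygenated DMSO stock at a level giving about 10% survival at 1 h, and samples were taken up to 3 h. Clonogenic survival (14 days, methylene blue) was fitted with the HPLC concentration–time data, and the 10% survival exposure was interpolated.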

[6] = tested on: SiHa; assay: Ratio of IC50 for SiHa cells under oxic conditions to hypoxic conditions after 4 hrs; assay type: functional, Homo sapiens
[7] = tested on: HT-29; assay: Diffusion coefficient, D in HT29 multicellular layers; assay type: ADME, cell-based; conditions: human
How it was run: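 HT29 multicellular layers were grown 3 days on collagen-coated Teflon membranes, equilibrated 60 min under 95% O2/5% CO2 at 37 °C, then placed in a diffusion chamber. Donor and receiver were sampled up to 5 h and assayed by HPLC. D came from fitting both profiles to a Fickian model with membrane and MCL in series, corrected by support-only Ds.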

[8] = Half life in CD1 mouse at 316 umol/kg, ip; assay type: ADME, organism-based; conditions: in vivo
How it was run: (§1)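 Single i.p. dose to CD-1 homozygous nude mice, drug as HCl salt in 0.9% saline, 5% DMSO/saline or lactate buffer (pH 4.0). Plasma total drug measured by HPLC at 75 or 100% of MTD (MTD from 1.33-fold dose steps, 6 mice). Noncompartmental analysis gave AUC, Cmax and t1/2.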

[9] = Cmax in CD1 mouse at 316 umol/kg, ip; assay type: ADME, organism-based; parameters: dose 316 umol/kg, route intraperitoneal; conditions: in vivo; how it was run: as §1
[10] = tested on: Mus musculus; assay: Toxicity in ip dosed CD1 mouse; assay type: organism-based; conditions: in vivo
How it was run: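 MTD in CD-1 homozygous nude mice after single i.p. doses (HCl salts in saline, 5% DMSO/saline or lactate buffer pH 4.0), escalated in 1.33-fold increments. MTD taken as the highest dose causing no death, no body weight loss >15% and no other severe morbidity in any of 6 mice.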

[11] = AUC in CD1 mouse at 316 umol/kg, ip; assay type: ADME, organism-based; conditions: plasma; how it was run: as §1
[12] = Half life in CD1 mouse at 1000 umol/kg, ip; assay type: ADME, organism-based; conditions: in vivo; how it was run: as §1
[13] = tested on: HT-29; assay: Antitumor activity against human HT29 cells implanted in CD1 mouse at 1000 umol/kg, ip administered 5 mins after irradiation by excision assay relative to radiation alone; assay type: functional
How it was run: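 Hypoxic-cell excision assay in HT29 xenografts in CD-1 homozygous nude mice. Mice received 20 Gy γ radiation to sterilize oxic tumor cells, then a single i.p. drug dose (HCl salt in saline, 5% DMSO/saline or pH 4.0 lactate buffer) 5 min later. Tumors excised at 18 h and plated for clonogens/g. Log cell kill = log(clonogens/g, radiation only) − log(clonogens/g, radiation plus drug).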

[14] = Cmax in CD1 mouse at 1000 umol/kg, ip; assay type: ADME, organism-based; parameters: dose 1000 umol/kg, route intraperitoneal; conditions: in vivo; how it was run: as §1
[15] = tested on: HT-29; assay: Antitumor activity against human HT29 cells implanted in CD1 mouse assessed as clonogenic survival at 1000 umol/kg, ip after 18 hrs relative to control; assay type: functional
How it was run: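 HT29 xenografts in CD-1 homozygous nude mice; single i.p. dose of drug alone, formulated as the HCl salt in 0.9% saline, 5% DMSO/saline or lactate buffer (pH 4.0). Tumors excised 18 h later, dissociated to single-cell suspensions and plated. Clonogens/g of tumor counted; surviving fraction = treated/control clonogens/g.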

[16] = Cmax in CD1 mouse at 750 umol/kg, ip; assay type: ADME, organism-based; parameters: dose 750 umol/kg, route intraperitoneal; conditions: in vivo; how it was run: as §1
[17] = AUC in CD1 mouse at 750 umol/kg, ip; assay type: ADME, organism-based; conditions: plasma; how it was run: as §1
[18] = Half life in CD1 mouse at 750 umol/kg, ip; assay type: ADME, organism-based; conditions: in vivo; how it was run: as §1

SMILES | Ratio IC50 [1] | IC50 [2] | IC50 [3] | solubility [4] | Activity [5] | Ratio IC50 [6] | D [7] | half-life [8] | Cmax [9] | MTD [10] | AUC [11] | half-life [12] | LCK [13] | Cmax [14] | LCK [15] | Cmax [16] | AUC [17] | half-life [18]
CN(C)CCCNc1n[n+]([O-])c2ccccc2[n+]1[O-] | 49 | 3400 nM | 2300 nM | 38 mM | 7.8 µM·h | 82 | 1.87e-07 cm²/s |  |  |  |  |  |  |  |  |  |  | 
CCCN(CCC)CCNc1n[n+]([O-])c2ccc(C)cc2[n+]1[O-] | 108 | 2700 nM | 600 nM | 38 mM | 38.6 µM·h | 149 | 1.48e-06 cm²/s | 17.3 min | 3.8 µM | 421 µmol/kg | 2.6 µM·h |  |  |  |  |  |  | 
CC(C)c1ccc2c(c1)[n+]([O-])c(NCCN1CCOCC1)n[n+]2[O-] | 14 | 45100 nM | 15500 nM | 30 mM | 217.8 µM·h | 33 |  |  |  |  |  |  |  |  |  |  |  | 
[O-][n+]1nc(NCCN2CCCCC2)[n+]([O-])c2cc(Cl)ccc21 | 19 | 400 nM | 200 nM | 3.2 mM |  | 18 | 1.1e-06 cm²/s |  |  |  |  |  |  |  |  |  |  | 
CCN(CC)CCNc1n[n+]([O-])c2ccc(C(C)C)cc2[n+]1[O-] | 122 | 2000 nM | 800 nM | 45 mM | 18.6 µM·h | 113 |  |  |  |  |  |  |  |  |  |  |  | 
Cc1ccc2c(c1)[n+]([O-])c(N)n[n+]2[O-] | 36 | 12900 nM |  | 3 mM | 61.9 µM·h |  | 5.43e-07 cm²/s |  |  | 1000 µmol/kg |  | 34.1 min | 2.16 | 198 µM | 0.39 |  |  | 
CCOc1ccc2c(c1)[n+]([O-])c(NCCCN1CCOCC1)n[n+]2[O-] | 52 | 18000 nM | 7600 nM | > 51 mM | 260.6 µM·h | 140 |  |  |  |  |  |  |  |  |  |  |  | 
Cc1ccc2c(c1)[n+]([O-])c(NCCN1CCOCC1)n[n+]2[O-] | 55 | 21800 nM | 8300 nM | > 46 mM | 134 µM·h | 86 | 4.52e-07 cm²/s |  |  | 1000 µmol/kg |  |  |  |  |  | 132 µM | 86.8 µM·h | 15.4 min
Cc1ccc2c(c1)[n+]([O-])c(NCCCN1CCC(C#N)C1)n[n+]2[O-] (stereo not given) | 54 | 14100 nM | 9200 nM | 49 mM | 62.2 µM·h | 54 |  |  |  |  |  |  |  |  |  |  |  | 
CCc1ccc2c(c1)[n+]([O-])c(NCCN1CCCCC1)n[n+]2[O-] | 65 | 1500 nM | 1000 nM | 39 mM | 11.9 µM·h | 50 |  |  |  |  |  |  |  |  |  |  |  | 
CCN(CC)CCNc1n[n+]([O-])c2ccc(Cl)cc2[n+]1[O-] | 43 | 300 nM | 200 nM | 23 mM |  | 28 |  |  |  |  |  |  |  |  |  |  |  | 
[O-][n+]1nc(NCCN2CCCCC2)[n+]([O-])c2ccccc21 | 24 | 1800 nM | 1100 nM | > 49 mM | 2.8 µM·h | 55 | 7.23e-07 cm²/s |  |  |  |  |  |  |  |  |  |  | 
CCCN(CCC)CCNc1n[n+]([O-])c2ccc(C(C)C)cc2[n+]1[O-] | 35 | 4400 nM | 900 nM | 39 mM | 41.6 µM·h | 65 |  |  |  |  |  |  |  |  |  |  |  | 
CN(C)CCNc1n[n+]([O-])c2ccccc2[n+]1[O-] | 80 | 700 nM | 200 nM | 50 mM | 3.2 µM·h | 157 |  |  |  |  |  |  |  |  |  |  |  | 
[O-][n+]1nc(NCCN2CCCC2)[n+]([O-])c2ccccc21 | 70 | 600 nM | 200 nM | 61 mM | 3.6 µM·h | 132 |  |  |  |  |  |  |  |  |  |  |  | 
